# According to ChEMBL document CHEMBL1152513, “Synthesis and characterizations of novel quinoline derivatives having mixed ligand activities at the kappa and mu receptors: Potential therapeutic efficacy against morphine dependence” (Bioorg Med Chem, 2009):
# Active and inactive are the calls of the source. No cut-off for these calls is given here.
# Legend:
# [1] = biological target: Kappa-type opioid receptor (Homo sapiens) (UniProt P41145); assay: Displacement of [3H]dynorphin from human kappa opioid receptor expressed in C6 giloma cells measured total binding per mg of protein at 5 uM; format: cell-based
# Chain of Kappa-type opioid receptor (Homo sapiens) (P41145 whole entry): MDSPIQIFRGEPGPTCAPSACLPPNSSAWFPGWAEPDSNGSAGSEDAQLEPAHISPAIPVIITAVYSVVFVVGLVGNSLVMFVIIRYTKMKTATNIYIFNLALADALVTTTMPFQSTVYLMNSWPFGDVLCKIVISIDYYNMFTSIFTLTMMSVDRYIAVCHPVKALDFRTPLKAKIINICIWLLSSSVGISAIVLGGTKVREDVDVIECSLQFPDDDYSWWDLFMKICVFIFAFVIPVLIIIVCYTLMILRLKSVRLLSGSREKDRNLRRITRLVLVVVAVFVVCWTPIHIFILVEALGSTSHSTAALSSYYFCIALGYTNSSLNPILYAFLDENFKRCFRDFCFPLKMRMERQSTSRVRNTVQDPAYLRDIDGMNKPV
# Summary of the method: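 Membranes from C6 glioma cells stably transfected with human KOR (G418 selected), harvested in PBS, homogenized in 50 mM Tris–HCl pH 7.4 and spun at 30,000g. Nonspecific binding defined with 10 µM U50488H. Read by filtration and counting.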
# [2] = biological target: Mu-type opioid receptor (Rattus norvegicus) (UniProt P33535); assay: Displacement of [3H]DAMGO from mu opioid receptor in rat brain measured total binding per mg of protein at 5 uM; format: tissue-based
# Chain of Mu-type opioid receptor (Rattus norvegicus) (P33535 whole entry): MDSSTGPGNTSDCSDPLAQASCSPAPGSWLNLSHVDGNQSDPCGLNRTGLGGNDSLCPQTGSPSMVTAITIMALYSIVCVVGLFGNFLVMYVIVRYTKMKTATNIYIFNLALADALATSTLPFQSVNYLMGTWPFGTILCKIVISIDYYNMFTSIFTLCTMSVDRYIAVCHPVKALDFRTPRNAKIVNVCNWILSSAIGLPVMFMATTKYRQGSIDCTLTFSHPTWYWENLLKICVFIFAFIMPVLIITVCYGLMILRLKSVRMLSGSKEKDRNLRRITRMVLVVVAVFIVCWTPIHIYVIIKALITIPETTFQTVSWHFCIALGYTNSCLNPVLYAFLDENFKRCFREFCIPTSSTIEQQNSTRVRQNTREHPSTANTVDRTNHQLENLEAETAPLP
# Rattus norvegicus [3] = species on record: Rattus norvegicus; assay: Induction of ERK phosphorylation in rat primary astrocyte at 40 uM after 10 mins
# Summary of the method: (§1)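 Primary astrocytes from neocortex of newborn rat pups (<24 h), grown 10 days, then serum-starved 48 h. Treated 10 min at 40 µM; antagonists added 1 h before stimulation. pERK1/2 measured by western blot, 40 µg protein/lane, 10% SDS-PAGE, anti-p-ERK at 1:1000. Mean ± SEM of at least 3 blots, compared with untreated control.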
# Mus musculus [4] = assay: Inhibition of naloxone-induced stereotype jumping in morphine treated mouse at 20 mg/kg, iv for 6 days; format: functional, organism-based; parameters: dose 20 mg/kg
# Mus musculus [5] = assay: Inhibition of naloxone-induced weight loss in mouse at 20 mg/kg, iv for 6 days; format: functional, organism-based; parameters: dose 20 mg/kg
# Rattus norvegicus [6] = species on record: Rattus norvegicus; assay: Induction of ERK phosphorylation in rat primary astrocyte at 40 uM after 10 mins in presence of naloxone; summary of the method: as §1
Structure (SMILES),Activity [1],Activity [2],Activity (Rattus norvegicus [3]),Activity (Mus musculus [4]),Activity (Mus musculus [5]),Activity (Rattus norvegicus [6])
Cc1cc(N)c2ccccc2n1,71%,95%,Active,,,
Cc1cc(N(CC(=O)NC2CCCCC2)CC(=O)NC2CCCCC2)c2ccccc2n1,114%,53%,Active,,,
Cc1ccc(C(=O)Nc2cc(C)nc3ccccc23)cc1,58%,62%,Active,Active,Active,
Cc1ccc(NC(=O)CNc2cc(C)nc3ccccc23)cc1,90%,47%,Active,Active,,
C[C@@H](NC(=O)[C@@H](N)Cc1ccc(O)cc1)C(=O)NCC(=O)N(C)[C@@H](Cc1ccccc1)C(=O)NCCO,,76%,,,,
Cc1ccc(NC(=O)CCNc2cc(C)nc3ccccc23)cc1,56%,23%,Active,,,
Cc1cc(NCC(=O)Nc2cc(Cl)ccc2Cl)c2ccccc2n1,74%,66%,Active,,,
Cc1cc(NC(=O)C(Cl)Cl)c2ccccc2n1,77%,106%,Active,,,
O=C(CCCl)Nc1ccccc1,59%,61%,Active,,Active,
Cc1cc(NCC(=O)Nc2ccccc2Cl)c2ccccc2n1,52%,52%,Active,Active,,
COc1ccc(NC(=O)CNc2cc(C)nc3ccccc23)cc1,44%,27%,Active,,,
Cc1cc(NCC(=O)Nc2ccccc2)c2ccccc2n1,38%,30%,Active,Active,,inactive
